Measured values: ChEMBL document CHEMBL4699636, “Novel 2,7-Diazaspiro[4,4]nonane Derivatives to Inhibit Mouse and Human Osteoclast Activities and Prevent Bone Loss in Ovariectomized Mice without Affecting Bone Formation” (J Med Chem, 2020)
Activity calls are given as the source filed them. No cut-off for these calls is given here.

Key:
Osteoclast [1] = assay: Inhibition of resorption activity of mouse peripheral blood cell-derived osteoclasts at 5-10 uM incubated for 48 hrs by Kossa-staining based assay; type: functional, tissue-based; conditions: dose microM 5-10, time 48.0 hrs, in the assay text read “bone marrow-derived” for “peripheral blood cell-derived”
Method in brief: (§1)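 Osteoclasts from C57BL/6J mouse bone marrow, M-CSF then M-CSF 30 ng/mL plus RANKL 100 ng/mL. Day-3 cells reseeded on calcium phosphate-coated wells, compound added next day in 0.5% DMSO for 48 h, 8 wells per condition. 4 wells TRAP-stained for osteoclast counts, 4 von Kossa-stained for resorbed area. Activity expressed as resorption normalized to osteoclast number.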

[2] = target: T1, Dedicator of cytokinesis protein 5 (Homo sapiens, UniProt Q9H7D0); assay: Inhibition of C-terminal 6-histidine tagged human DOCK5 (1212 to 1642 residues) expressed in Escherichia coli assessed as reduction in nucleotide exchange efficiency at 20 to 60 uM by N-methylanthraniloyl-GDP fluorescence based nucleotide exchange assay; conditions: dose microM 20-60
T1 sequence (Q9H7D0 whole entry, the tested form may be a part): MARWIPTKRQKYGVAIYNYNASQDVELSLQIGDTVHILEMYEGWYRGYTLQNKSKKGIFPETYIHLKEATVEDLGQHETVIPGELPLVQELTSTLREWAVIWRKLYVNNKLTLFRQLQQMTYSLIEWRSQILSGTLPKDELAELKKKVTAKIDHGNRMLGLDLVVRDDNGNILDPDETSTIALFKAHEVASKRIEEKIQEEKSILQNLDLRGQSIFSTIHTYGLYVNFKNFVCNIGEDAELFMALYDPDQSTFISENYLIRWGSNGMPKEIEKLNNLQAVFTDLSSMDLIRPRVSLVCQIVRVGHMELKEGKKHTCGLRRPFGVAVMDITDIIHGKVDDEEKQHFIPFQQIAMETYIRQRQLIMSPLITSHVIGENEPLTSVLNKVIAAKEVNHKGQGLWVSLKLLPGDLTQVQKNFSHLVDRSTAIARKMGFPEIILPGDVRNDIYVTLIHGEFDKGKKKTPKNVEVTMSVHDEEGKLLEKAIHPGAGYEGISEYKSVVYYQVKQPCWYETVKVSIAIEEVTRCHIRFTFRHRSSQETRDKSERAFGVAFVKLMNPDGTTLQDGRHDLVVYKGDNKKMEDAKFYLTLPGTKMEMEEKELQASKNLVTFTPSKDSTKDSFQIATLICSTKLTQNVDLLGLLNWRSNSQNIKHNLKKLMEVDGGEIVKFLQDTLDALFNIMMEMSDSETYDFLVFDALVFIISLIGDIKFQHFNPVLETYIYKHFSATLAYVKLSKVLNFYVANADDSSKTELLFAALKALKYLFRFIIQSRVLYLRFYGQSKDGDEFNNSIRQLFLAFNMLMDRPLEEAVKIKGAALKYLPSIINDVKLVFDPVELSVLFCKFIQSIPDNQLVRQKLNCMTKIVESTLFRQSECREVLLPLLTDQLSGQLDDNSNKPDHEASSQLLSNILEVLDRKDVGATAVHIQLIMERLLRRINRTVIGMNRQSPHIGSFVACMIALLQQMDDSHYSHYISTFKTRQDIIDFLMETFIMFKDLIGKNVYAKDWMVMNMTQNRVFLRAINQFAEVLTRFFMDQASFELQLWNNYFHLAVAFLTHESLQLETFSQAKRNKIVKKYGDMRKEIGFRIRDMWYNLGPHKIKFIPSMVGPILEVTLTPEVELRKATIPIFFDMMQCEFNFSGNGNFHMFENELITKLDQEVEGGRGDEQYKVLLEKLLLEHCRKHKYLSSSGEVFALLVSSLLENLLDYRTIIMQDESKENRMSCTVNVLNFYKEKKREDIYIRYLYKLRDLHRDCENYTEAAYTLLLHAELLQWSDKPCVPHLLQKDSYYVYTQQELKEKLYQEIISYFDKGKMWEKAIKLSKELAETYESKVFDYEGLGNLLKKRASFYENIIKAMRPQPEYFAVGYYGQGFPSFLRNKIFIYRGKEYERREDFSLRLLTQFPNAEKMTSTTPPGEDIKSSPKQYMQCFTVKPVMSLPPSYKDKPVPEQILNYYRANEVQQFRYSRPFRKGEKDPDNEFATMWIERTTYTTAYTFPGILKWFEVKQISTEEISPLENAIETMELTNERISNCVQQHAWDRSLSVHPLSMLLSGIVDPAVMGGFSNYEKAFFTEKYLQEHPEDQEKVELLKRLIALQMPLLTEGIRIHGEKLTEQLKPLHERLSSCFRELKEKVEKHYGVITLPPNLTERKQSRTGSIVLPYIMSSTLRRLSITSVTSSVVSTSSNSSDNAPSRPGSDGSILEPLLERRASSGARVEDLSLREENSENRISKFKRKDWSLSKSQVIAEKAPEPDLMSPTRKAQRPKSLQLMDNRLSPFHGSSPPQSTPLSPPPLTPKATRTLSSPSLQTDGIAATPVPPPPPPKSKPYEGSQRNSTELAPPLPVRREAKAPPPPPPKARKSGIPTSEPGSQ
Method in brief: (§2)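 Mant-GDP-loaded His-tagged human RAC1 at 2.0 µM with 100 nM DOCK5 (residues 1212-1642) or TRIOGEF1 (R1232-T1550), both E. coli-expressed. Buffer: 50 mM Tris pH 8, 300 mM NaCl, 2 mM MgCl2, 1 mM DTT, 1% DMSO, 25 °C. Reaction started with 100 µM GTP. Fluorescence decay read at ex 360/em 440 nm, kobs by single-exponential fit, compound at 0, 20 or 60 µM, duplicates, as % of activity.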

[3] = Toxicity in mouse peripheral blood cell-derived osteoclasts assessed as reduction in osteoclasts number at 5-10 uM incubated for 48 hrs by TRAP-staining based assay; type: tissue-based; conditions: osteoclast, in the assay text read “bone marrow-derived” for “peripheral blood cell-derived”
Method in brief: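 Osteoclasts were derived from bone marrow of 4–8-week-old C57BL/6J mice, first with M-CSF 100 ng/mL for 48 h, then with M-CSF 30 ng/mL plus RANKL 100 ng/mL. At day 3 of differentiation they were detached with Accutase and seeded on calcium phosphate-coated wells. Next day, compound was added in 0.5% DMSO (8 wells/condition) for 48 h. Four wells were TRAP-stained (pH 5, tartrate, 1.5 h, 37 °C) and osteoclasts counted from images.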

[4] = system: Osteoclast (Homo sapiens); assay: Inhibition of resorption activity of human peripheral blood cell-derived osteoclasts at 1-20 uM incubated for 48 hrs by Kossa-staining based assay; conditions: dose microM 1-20, time 48.0 hrs
[5] = target: Triple functional domain protein (Homo sapiens) (UniProt O75962); assay: Inhibition of C-terminal 6-histidine tagged human TRIOGEF1 (R1232 to T1550 residues) expressed in Escherichia coli assessed as reduction in nucleotide exchange efficiency at 20 to 60 uM by N-methylanthraniloyl-GDP fluorescence based nucleotide exchange assay; conditions: dose microM 20-60; method in brief: as §2
[6] = system: Osteoclast (Homo sapiens); assay: Toxicity in human peripheral blood cell-derived osteoclasts assessed as reduction in osteoclasts number at 20 uM incubated for 48 hrs by TRAP-staining based assay
[7] = target: Dedicator of cytokinesis protein 5 (Mus musculus) (UniProt B2RY04); assay: Inhibition of DOCK5 in mouse osteoclasts assessed as induction of podosome belt organization defects at 100 uM incubated for 4 hrs followed by compound wash out by overnight recovery by immunofluorescence based assay; type: tissue-based; conditions: Osteoclast
Dedicator of cytokinesis protein 5 (Mus musculus), sequence (B2RY04 whole entry, the tested form may be a part): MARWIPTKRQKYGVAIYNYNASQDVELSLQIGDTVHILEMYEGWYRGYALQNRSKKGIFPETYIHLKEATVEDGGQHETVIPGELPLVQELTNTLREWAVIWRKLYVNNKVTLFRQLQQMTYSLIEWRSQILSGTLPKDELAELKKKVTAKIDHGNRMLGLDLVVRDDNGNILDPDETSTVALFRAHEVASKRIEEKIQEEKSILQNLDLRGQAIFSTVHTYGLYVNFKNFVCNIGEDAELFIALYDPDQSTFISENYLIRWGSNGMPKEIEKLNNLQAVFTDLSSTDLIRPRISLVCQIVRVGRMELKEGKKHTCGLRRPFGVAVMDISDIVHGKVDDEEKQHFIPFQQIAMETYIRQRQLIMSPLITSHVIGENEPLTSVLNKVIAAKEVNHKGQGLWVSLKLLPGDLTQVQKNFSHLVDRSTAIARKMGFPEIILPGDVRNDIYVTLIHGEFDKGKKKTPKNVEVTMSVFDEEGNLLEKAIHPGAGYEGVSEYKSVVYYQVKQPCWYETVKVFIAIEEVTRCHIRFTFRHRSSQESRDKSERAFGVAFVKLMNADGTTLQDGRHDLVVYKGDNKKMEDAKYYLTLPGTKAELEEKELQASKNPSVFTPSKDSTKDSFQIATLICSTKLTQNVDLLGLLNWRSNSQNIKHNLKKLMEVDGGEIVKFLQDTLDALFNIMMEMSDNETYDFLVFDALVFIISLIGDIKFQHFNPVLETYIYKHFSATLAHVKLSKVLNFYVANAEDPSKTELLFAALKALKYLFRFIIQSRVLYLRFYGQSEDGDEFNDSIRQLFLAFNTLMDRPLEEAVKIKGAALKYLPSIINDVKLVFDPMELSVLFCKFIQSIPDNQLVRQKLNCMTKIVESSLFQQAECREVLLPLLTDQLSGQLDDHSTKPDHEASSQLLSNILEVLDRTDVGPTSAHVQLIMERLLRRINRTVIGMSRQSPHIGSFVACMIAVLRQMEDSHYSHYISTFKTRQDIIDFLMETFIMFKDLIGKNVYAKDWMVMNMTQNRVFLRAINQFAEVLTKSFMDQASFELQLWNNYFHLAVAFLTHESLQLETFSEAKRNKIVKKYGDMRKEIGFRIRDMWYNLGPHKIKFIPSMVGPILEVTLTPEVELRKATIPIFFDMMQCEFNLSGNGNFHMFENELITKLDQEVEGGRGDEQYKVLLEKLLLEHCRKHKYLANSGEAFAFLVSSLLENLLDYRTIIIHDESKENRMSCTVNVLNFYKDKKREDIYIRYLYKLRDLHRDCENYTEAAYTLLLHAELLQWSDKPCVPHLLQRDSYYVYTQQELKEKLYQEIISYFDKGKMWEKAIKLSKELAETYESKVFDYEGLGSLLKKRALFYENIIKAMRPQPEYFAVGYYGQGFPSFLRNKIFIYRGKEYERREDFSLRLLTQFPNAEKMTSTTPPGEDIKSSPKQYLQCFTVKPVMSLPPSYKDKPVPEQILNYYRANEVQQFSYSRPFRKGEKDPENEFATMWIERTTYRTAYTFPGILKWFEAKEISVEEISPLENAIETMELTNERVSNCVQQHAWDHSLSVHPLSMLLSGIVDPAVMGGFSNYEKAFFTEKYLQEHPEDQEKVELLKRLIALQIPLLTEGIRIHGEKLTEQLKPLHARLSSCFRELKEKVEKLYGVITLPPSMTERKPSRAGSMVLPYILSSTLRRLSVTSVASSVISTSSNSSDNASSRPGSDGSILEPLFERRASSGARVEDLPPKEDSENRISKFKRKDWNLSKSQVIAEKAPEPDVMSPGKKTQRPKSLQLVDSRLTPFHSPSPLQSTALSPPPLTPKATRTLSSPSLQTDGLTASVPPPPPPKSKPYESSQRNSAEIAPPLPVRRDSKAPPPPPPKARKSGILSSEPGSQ
Method in brief: (§3)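 Mouse bone-marrow osteoclasts, differentiated with M-CSF and RANKL on coverslips. Compound added to 100 µM final, 0.5% DMSO, for 4 h. Cells fixed directly, or after medium change and overnight recovery, then stained for vinculin and actin (phalloidin) and viewed by widefield microscopy for podosome belt organization.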

[8] = target: Dedicator of cytokinesis protein 5 (Mus musculus) (UniProt B2RY04); assay: Inhibition of N-terminal GFP tagged mouse DOCK5 expressed in HEK293T cells assessed as reduction in exchange activity at 100 uM incubated for 1 hr by Western blot analysis based Rac-GTP pull-down assay; type: cell-based
Method in brief: (§4)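 HEK293T cells transiently expressing GFP-tagged DOCK5 DHR2 exchange domain (mouse, or human residues 1212-1642). Treated 1 h with compound in 1% DMSO, then lysed. Rac-GTP pulled down with GST-PakCRIB beads, 45 min at 4 °C, and detected by western blot. Band intensity normalized to lysate protein. Single dose 100 µM; dose-response in 1.5x steps for IC50.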

[9] = target: T1, Dedicator of cytokinesis protein 5; assay: Inhibition of N-terminal GFP tagged human DOCK5 (1212-1642 residues) expressed in HEK293T cells assessed as reduction in exchange activity incubated for 1 hr by Western blot analysis based Rac-GTP pull-down assay; type: cell-based; method in brief: as §4
[10] = target: Dedicator of cytokinesis protein 5 (Mus musculus) (UniProt B2RY04); assay: Inhibition of DOCK5 in mouse osteoclasts assessed as induction of podosome belt organization defects at 100 uM incubated for 4 hrs by immunofluorescence based assay; conditions: Osteoclast; method in brief: as §3
Osteoclast [11] = assay: Inhibition of resorption activity of mouse peripheral blood cell-derived osteoclasts at 8 uM incubated for 48 hrs by Kossa-staining based assay; type: functional, tissue-based; conditions: in the assay text read “bone marrow-derived” for “peripheral blood cell-derived”; method in brief: as §1
Mus musculus [12] = assay: Antiosteoporotic activity in C57BL6/J mouse model of OVX-induced bone loss assessed as structure model index level in tibial metaphysis at 100 ug/kg, sc QD for 4 weeks by microCT analysis (1.92 +/- 0.19); type: functional; conditions: dose 100 µg/kg
[13] = Toxicity in C57BL6/J mouse model of OVX-induced bone loss assessed as effect on body weight at 100 ug/kg, sc QD for 4 weeks; type: organism-based; conditions: in vivo, 0.1 mg/kg, 672 h, dose 100 µg/kg
[14] = Toxicity in C57BL6/J mouse model of OVX-induced bone loss assessed as effect on bone formation by measuring osteocalcin level at 100 ug/kg, sc QD for 4 weeks […]; type: organism-based; conditions: in vivo, 0.1 mg/kg, 672 h, dose 100 µg/kg
Mus musculus [15] = assay: Antiosteoporotic activity in C57BL6/J mouse model of OVX-induced bone loss assessed as degree of anisotropy (range 0-1) level in tibial metaphysis at 100 ug/kg, sc QD for 4 weeks by microCT analysis (0.53 +/- 0.07); type: functional; conditions: dose 100 µg/kg
Mus musculus [16] = assay: Antiosteoporotic activity in C57BL6/J mouse model of OVX-induced bone loss assessed as serum CTX-1 level […] at 100 ug/kg, sc QD for 4 weeks (165.38 +/- 54.93 %); type: functional; conditions: dose 100 µg/kg
Mus musculus [17] = assay: Antiosteoporotic activity in C57BL6/J mouse model of OVX-induced bone loss assessed as trabecular bone volume per tissue volume level in femoral metaphysis at 100 ug/kg, sc QD for 4 weeks by histomorphometry (11.67 +/- 2.37%); type: functional; conditions: dose 100 µg/kg
Mus musculus [18] = assay: Antiosteoporotic activity in C57BL6/J mouse model of OVX-induced bone loss assessed as trabecular separation level in femoral metaphysis at 100 ug/kg, sc QD for 4 weeks by histomorphometry (319.80 +/- 106.52 um); type: functional; conditions: dose 100 µg/kg
Mus musculus [19] = assay: Antiosteoporotic activity in C57BL6/J mouse model of OVX-induced bone loss assessed as cortical thickness level in tibial diaphysis at 100 ug/kg, sc QD for 4 weeks by microCT analysis (179.27 +/- 7.57 um); type: functional; conditions: dose 100 µg/kg
Mus musculus [20] = assay: Antiosteoporotic activity in C57BL6/J mouse model of OVX-induced bone loss assessed as trabecular bone volume per tissue volume level in tibial metaphysis at 100 ug/kg, sc QD for 4 weeks by microCT analysis (17.49 +/- 2.91 %); type: functional; conditions: dose 100 µg/kg
[21] = Toxicity in C57BL6/J mouse model of OVX-induced bone loss assessed as effect on bone formation by measuring osteoblast surface per trabecular bone surface level in femoral metaphysis at 100 ug/kg, sc QD for 4 weeks by histomorphometry (5.03 +/ 2.92 %); type: organism-based; conditions: in vivo, 0.1 mg/kg, 672 h, dose 100 µg/kg
[22] = Toxicity in C57BL6/J mouse model of OVX-induced bone loss assessed as effect on bone formation by measuring number of osteoblasts per bone surface level in femoral metaphysis at 100 ug/kg, sc QD for 4 weeks by histomorphometry (4.55 +/ 2.53 /mm); type: organism-based; conditions: in vivo, 0.1 mg/kg, 672 h, dose 100 µg/kg
Mus musculus [23] = assay: Antiosteoporotic activity in C57BL6/J mouse model of OVX-induced bone loss assessed as trabecular thickness level in femoral metaphysis at 100 ug/kg, sc QD for 4 weeks by histomorphometry (39.96 +/- 5.42 um); type: functional; conditions: dose 100 µg/kg
[24] = Toxicity in C57BL6/J mouse model of OVX-induced bone loss assessed as effect on bone formation by measuring mineralizing mineral apposition rate level in femoral metaphysis at 100 ug/kg, sc QD for 4 weeks by histomorphometry (1.62 +/ 0.21 um/d (lcm)); type: organism-based; conditions: in vivo, 0.1 mg/kg, 672 h, dose 100 µg/kg
Mus musculus [25] = assay: Antiosteoporotic activity in C57BL6/J mouse model of OVX-induced bone loss assessed as trabecular pattern factor level in tibial metaphysis at 100 ug/kg, sc QD for 4 weeks by microCT analysis (17.17 +/- 3.41 […]); type: functional; conditions: dose 100 µg/kg
Mus musculus [26] = assay: Antiosteoporotic activity in C57BL6/J mouse model of OVX-induced bone loss assessed as trabecular number level in femoral metaphysis at 100 ug/kg, sc QD for 4 weeks by histomorphometry (2.99 +/- 0.80 /mm); type: functional; conditions: dose 100 µg/kg
[27] = Toxicity in C57BL6/J mouse model of OVX-induced bone loss assessed as effect on bone formation by measuring mineralizing surface per trabecular bone surface level in femoral metaphysis at 100 ug/kg, sc QD for 4 weeks by histomorphometry (27.90 +/ 8.22 %); type: organism-based; conditions: in vivo, 0.1 mg/kg, 672 h, dose 100 µg/kg
[28] = Toxicity in C57BL6/J mouse model of OVX-induced bone loss assessed as effect on bone formation by measuring bone formation rate per trabecular bone surface level in femoral metaphysis at 100 ug/kg, sc QD for 4 weeks by histomorphometry ([…]); type: organism-based; conditions: in vivo, 0.1 mg/kg, 672 h, dose 100 µg/kg

In the case of `COc1ccc(N2CCC3(CCN(Cc4cccc(Cl)c4)C3)C2=O)cc1C` (stereo unspecified), the inhibition (Osteoclast [1]) is reported as “Active”, the inhibition [2] is reported as “inactive” and the Activity [3] is reported as “Toxic”.

In the case of `O=C1N(c2cccc(F)c2)CCC12CCN(Cc1cccc(Cl)c1)C2` (stereo unspecified), the inhibition (Osteoclast [1]) is reported as “Active”, the inhibition [2] is reported as “inactive” and the Activity [3] is reported as “Toxic”.

With `NCCCC(O)(P(=O)(O)O)P(=O)(O)O` the inhibition [4] was “Active”.

For `O=S1(=O)N(c2ccccc2)C[C@H](O)[C@]12CCN(Cc1ccc(Cl)c(Cl)c1)C2` (racemic), the inhibition [5] was “inactive”, the inhibition (Osteoclast [1]) was “Active” and the inhibition [2] was 67%. For the same compound, the inhibition [4] was “Active” and the Activity [6] was “Toxic”.

With `O=S1(=O)N(c2ccccc2)C[C@H](O)[C@]12CCN(Cc1cccc(Cl)c1)C2` (racemic) the inhibition [7] was “inactive”, the inhibition (Osteoclast [1]) was “Active” and the inhibition [2] was “inactive”. For the same compound, the inhibition [8] was “Active”, the IC50 [9] was 24 µM and the inhibition [10] was “Active”. The inhibition (Osteoclast [11]) was “Active”.

In the case of `COc1ccc(CN2CC[C@@]3(C2)[C@@H](O)CN(c2ccccc2)S3(=O)=O)cc1F` (racemic), the inhibition (Osteoclast [1]) is reported as “Active” and the inhibition [2] is reported as “inactive”.

In the case of `Cn1cc(CN2CC[C@@]3(C2)[C@@H](O)CN(c2ccccc2)S3(=O)=O)c2ccccc21` (racemic), the inhibition (Osteoclast [1]) is reported as “Active” and the inhibition [2] is reported as “inactive”.

In the case of `O=S1(=O)N(c2ccccc2)C[C@H](O)[C@]12CCN(Cc1ccc3c(c1)CCC3)C2` (racemic), the inhibition (Osteoclast [1]) is reported as “Active” and the inhibition [2] is reported as “inactive”.

With `O=S1(=O)N(c2ccccc2)C[C@H](O)[C@]12CCN(Cc1ccccc1Cl)C2` (racemic) the inhibition (Osteoclast [1]) was “Active” and the inhibition [2] was “inactive”.

For `O=S1(=O)N(c2ccccc2)C[C@H](O)[C@]12CCN(Cc1cnc3ccccc3c1)C2` (racemic), the inhibition (Osteoclast [1]) was “Active” and the inhibition [2] was “inactive”.

In the case of `O.O=P(O)(O)C(O)(Cn1ccnc1)P(=O)(O)O` [ZOLEDRONIC ACID], the Activity_index (Mus musculus [12]) is reported as -1.36, the Activity [13] is reported as “Non-Toxic” and the Activity [14] is reported as 42.55%. The Activity_index (Mus musculus [15]) was 0.25, the Activity (Mus musculus [16]) was 73.18% and the Activity (Mus musculus [17]) was 26.19%. For the same compound, the Activity (Mus musculus [18]) was 132.16 um, the Activity (Mus musculus [19]) was 189.5 um and the Activity (Mus musculus [20]) was 43.96%. For the same compound, the Activity [21] was 0.52%, the Activity [22] was 0.54 /millimeter and the Activity (Mus musculus [23]) was 44.8 µm. The Activity [24] was 1.11 micrometer/day, the Activity (Mus musculus [25]) was -35.6 1/mm and the Activity (Mus musculus [26]) was 5.92 /millimeter. For the same compound, the Activity [27] was 8.51% and the Activity [28] was 34.28 um3/um2/yr.
